An excerpt weighted towards active compounds, which were near 2.7% of everything screened.
SIAE inh: human SIAE inhibition, primary screen. Q9HAT2. SIAE FP-Rh probe binding, fluorescence polarization. inhibition, % at 9.66 µM. actives 0.69% (n = 370,000). AID 1053197;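 active = inhibition above a cutoff: mean of compounds within the control limits plus 3 SD of those, cut at about 17% in these data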;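 note: 0% = plate median of compound wells and 100% = probe without SIAE protein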
PAD4 FP inh: blocks human protein arginine deiminase 4 | recombinant PAD4, RCA probe fluorescence polarization | AID 485272 | inhibition, % at 6.36 µM | actives 0.41% (n = 330,000) | Q9UM07;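 active = percent inhibition above a cutoff equal to the mean of all tested compounds plus 3 SD, cut at about 15% in these data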;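 note: 0% = PAD4 with RCA probe and DMSO and 100% = probe without PAD4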
PRMT1 inh: PRMT1 (human) inhibition, primary screen; recombinant PRMT1, activity-based probe fluorescence polarization; AID 652257; Q99873; inhibition, % at 2.79 µM; actives 1.3% (n = 370,000);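 active = inhibition above about 21% made by adding two undisclosed values, limit read from the data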
Target sequence (Q99873 whole entry, looked up): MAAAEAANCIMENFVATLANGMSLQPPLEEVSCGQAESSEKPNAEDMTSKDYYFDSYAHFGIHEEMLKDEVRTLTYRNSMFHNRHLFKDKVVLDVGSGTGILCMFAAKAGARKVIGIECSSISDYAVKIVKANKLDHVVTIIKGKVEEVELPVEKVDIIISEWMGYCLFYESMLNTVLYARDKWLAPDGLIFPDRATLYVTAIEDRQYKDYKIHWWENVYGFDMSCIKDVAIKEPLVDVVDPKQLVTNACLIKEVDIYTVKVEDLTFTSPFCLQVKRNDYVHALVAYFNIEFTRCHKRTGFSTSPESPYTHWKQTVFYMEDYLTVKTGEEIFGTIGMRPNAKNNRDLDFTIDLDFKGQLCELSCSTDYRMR
RBBP9 inhibitor: human RBBP9 hydrolase inhibition | AID 1515 | O75884 | actives 0.2% (n = 220,000) | recombinant RBBP9, FP-Rh probe fluorescence polarization | inhibition, % at 7.94 µM;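 active = inhibition above the campaign mean of all tested compounds plus 3 SD, cut at about 14% in these data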;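 note: plate controls were DMSO wells with RBBP9 for no effect and wells lacking RBBP9 protein for full effect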
Target sequence (O75884 whole entry, looked up): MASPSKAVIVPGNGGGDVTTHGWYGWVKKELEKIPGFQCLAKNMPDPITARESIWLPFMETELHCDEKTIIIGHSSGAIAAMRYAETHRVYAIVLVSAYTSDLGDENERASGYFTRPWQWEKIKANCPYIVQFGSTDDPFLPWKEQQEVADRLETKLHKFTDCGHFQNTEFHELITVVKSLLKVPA
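Material: RBBP9 protein. Amount: RBBP9 at 2.5 µM in dispensed solution, before mixing. Schedule: 30 min then 45 min, 25 °C. Medium: Tris buffer pH 8.0, NaCl, Pluronic. Measured by: fluorescence polarization. Measure: percent inhibition from mP, scaled between DMSO and no-protein wells. Replication: one well per compound.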
GSTO1 inh: counter-screen for RBBP9 inhibitors: inhibitors of human GSTO1 | P78417 | recombinant GSTO1, activity-based probe fluorescence polarization | inhibition, % at 5.96 µM | actives 1.1% (n = 300,000) | AID 1974;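 active = inhibition above the campaign mean inhibition plus 3 SD, cut at about 35% in these data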;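 note: 0% = GSTO1-1 with DMSO and 100% = wells lacking GSTO1-1 enzyme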
PRMT1 inh conf: confirmation of human PRMT1 inhibitors; shares compounds with PRMT1 inh; recombinant His-PRMT1, activity-based probe fluorescence polarization; inhibition, % at 2.79 µM; actives 42% (n = 3,300); AID 687036;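 active = mean inhibition across replicates above the hit cutoff derived for the earlier primary screen, cut at about 22% in these data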
* marks the source's active call; other numbers are inactive results; · = no result given.

SMILES	SIAE inh	PAD4 FP inh	PRMT1 inh	RBBP9 inhibitor	GSTO1 inh	PRMT1 inh conf
COCCn1c(C)cc(C2=NNC(=Nc3ccccc3)SC2)c1C	6	2	7	-1	4	·
CCOc1ccc(C=Nn2c(-c3cccc(OC(C)C)c3)n[nH]c2=S)cc1	1	·	29*	·	·	10
CCCCN(CC)CCNC(=O)c1cc2c(=O)n(CC)c3ccccc3c2s1	4	-3	-1	·	2	·
COc1ccc(N2C(=O)CC3(CCCC3)CC2=O)cc1	2	2	-1	-10	1	·
S=c1[nH]nc(-c2cc(-c3ccccc3)n[nH]2)n1/N=C/c1cccs1	5	7	28*	-6	6	31*
CO[C@@]1(NC(=O)C2SC(=C(C(N)=O)C(=O)O)S2)C(=O)N2C(C(=O)O)=C(CSc3nnnn3C)CS[C@@H]21 (stereo partly drawn)	-7	3	37*	·	1	19
CCOC(=O)c1c(NC(=O)Cn2cnc([N+](=O)[O-])n2)sc2c1CCCC2	2	-3	-2	2	18	·
O=[N+]([O-])c1ccccc1-c1ccc(C(=S)N2CCCC2)o1	12	-2	39*	-3	5	8
CCOc1ccc(C2C(C(=O)Nc3ccccc3)=C(C)N=c3s/c(=C/c4cccc(OCC(=O)O)c4)c(=O)n32)cc1 (stereo not drawn)	-34	3	25*	-22	-14	1
O=C(O)C(c1ccccc1)N1C(=O)/C(=C\c2ccc(O)c(O)c2)SC1=S (stereo not drawn)	-72	-24	39*	·	-67	45*
COc1ccc(OC)c(C2N(c3cc(C)on3)C(=O)C3CCCN32)c1 (stereo not drawn)	4	-1	-3	-6	1	·
CCc1ccc2[nH]c(=O)c(CN(Cc3ccccc3)Cc3nnnn3Cc3ccco3)cc2c1	-14	-1	13	-12	3	·
Cc1ccc(/C=C2\CCCC3=C2NC(=S)NC3c2ccc(C)cc2)cc1 (stereo not drawn)	3	-6	45*	-7	6	35*
COC(=O)C1=C(O)/C(=C\c2ccc(CNC(=O)C(=O)Nc3ccc(C)c(C)c3)o2)N=C1C	12	-4	45*	-8	13	7
COc1cc(/C=C/C(=O)O)cc(S(=O)(=O)Nc2ccc3nc(C)sc3c2)c1OC	7	-1	25*	-4	4	28*
Cc1ccc(/C=C/C(=O)NCC2COc3ccccc3O2)o1 (stereo not drawn)	-15	-1	34*	-1	-2	30*
CCOC(=O)c1c(-c2ccncc2)csc1N	9	-3	-4	-10	12	·
O=c1c2cc(Cl)ccc2oc2nc3n(c(=O)c12)CCCS3	3	0	63*	-9	-19	52*
CC(=O)Nc1c(S(=O)(=O)c2ccccc2)c2nc3ccccc3nc2n1Cc1ccccc1	-3	1	6	-5	1	·
C=C1c2cccc(O)c2C(=O)C2C(=O)[C@]3(O)C(=O)C(C(N)=O)C(=O)[C@@H](N(C)C)[C@@H]3[C@@H](O)[C@H]12 (stereo partly drawn)	47*	-20	62*	·	·	22*
CC(=O)CCC(=O)OCC(=O)Nc1ccc(SC(F)F)cc1	0	3	27*	-11	11	24*
O=C(O)Cn1c2ccccc2c2n[nH]c(=S)nc21	4	4	42*	·	-7	85*
Cc1csc2nnc(N)n12	0	-3	0	-3	-2	·
CC[n+]1c(/C=C2/C=C(C)CC(C)C2)sc2ccccc21 (stereo not drawn)	4	-8	28*	-5	-3	13
CCN(CC)S(=O)(=O)c1cccc(-c2n[nH]c(=S)n2/N=C/c2ccc(Br)cc2)c1	-5	5	46*	-7	3	33*
SMILES	SIAE inh	PAD4 FP inh	PRMT1 inh	RBBP9 inhibitor	GSTO1 inh	PRMT1 inh conf
Brc1ccc(-c2csc3[n+]2CCCCC3)cc1	-2	11	28*	-1	0	1
Cc1c(NC(=O)CC(O)(C(F)(F)F)C(F)(F)F)c(=O)n(-c2ccccc2)n1C	0	-6	-2	6	4	·
CCOC(=O)c1sc(NC(=O)C(C)C)c(C#N)c1C	2	-1	29*	4	8	2
Cc1ccc(C2CC(c3ccccc3)=NN2C(=S)Nc2ccccc2)o1 (stereo not drawn)	-3	-13	51*	-5	1	0
C/C(=N\Nc1nnc(-c2ccccc2)c(-c2ccccc2)n1)c1cccc([N+](=O)[O-])c1	-1	-2	2	5	6	·
COc1ccc(CCN(C)C2CC(=O)N(c3ccccc3)C2=O)cc1OC (stereo not drawn)	0	1	46*	8	8	2
O=C(c1ccc2c3n(nc2c1)-c1ccccc1CO3)N1CCOCC1	·	6	·	·	2	·
N=C1/C(=C/c2coc3ccccc3c2=O)C(=O)N=C2SC(c3ccco3)=NN12	·	-1	·	5	-49	·
c1cc2c(cc1C1CCCCC1)c1c3n2CCCNC3CCC1 (stereo not drawn)	10	2	-2	-2	8	·
COc1ccc(CNC(=O)CN(C)S(=O)(=O)c2ccc3c(c2)n(C)c(=O)c(=O)n3C)cc1	2	-2	-2	·	-7	·
CCC(=O)Nc1nc(-c2ccccc2)ns1	-3	3	0	-12	-3	·
Cc1ccc(-c2nc3ncccn3c2Nc2ccccc2C)o1	16	2	42*	-5	-1	13
Cc1cn(CC(=O)NCc2nc3ccccc3[nH]2)c(=O)[nH]c1=O	-2	·	-2	·	·	·
O=C(O)c1ccc(S(=O)(=O)c2ccc([N+](=O)[O-])cc2[N+](=O)[O-])cc1	3	5	30*	·	25	27*
Cc1ccc(S(=O)(=O)Nc2ccc3c(c2)C(=O)c2ccccc2-3)cc1	-2	·	-6	·	·	·
Cc1cc(OC(C)C(=O)NC(Cc2c[nH]c3ccc(O)cc23)C(=O)O)c2c(C)c(C)c(=O)oc2c1 (stereo not drawn)	4	-4	-2	·	0	·
Cc1cc(NC(=O)CSc2sc3c(O)cc(=O)[nH]c3c2C#N)ccc1Br	-63	-9	30*	·	-12	5
CCn1nc(NS(=O)(=O)c2ccc(F)cc2)c2cc3cccc(C)c3nc21	9	-1	2	·	2	·
CC(C)C[C@@H](COCc1ccc(C(F)(F)F)cc1)N1CCN(C(=O)c2ccc(C(F)(F)F)cc2)CCC1=O	4	·	0	·	·	·
O=C(Oc1ccc2ccccc2c1)c1ccco1	-5	-4	0	-1	9	·
COc1cccc(/C=N/n2c(COc3ccccc3)n[nH]c2=S)c1OC	4	-2	27*	·	-2	8
N#Cc1ccccc1Oc1ccc(S(=O)(=O)N2CCCCC2)cn1	-4	2	-2	·	1	·
COc1ccc(C2c3sc(=O)[nH]c3SC3C(=O)N(c4ccccc4)C(=O)C32)cc1 (stereo not drawn)	0	-5	27*	-1	5	1
COc1cc(CCCN2CCNC[C@@H]2c2ccccc2)cc(OC)c1OC	16	7	-1	·	·	·
O=C(O)COc1ccccc1/C=C1\SC(=O)N(Cc2ccc(F)cc2)C1=O	6	-7	2	6	1	·
NS(=O)(=O)c1cccc2c1c([N+](=O)[O-])cc1nc(O)c(O)nc12	0	-5	26*	·	7	27*
COc1ccc(/C=N/NC(=O)CCN2CCN(c3ccccc3)CC2)c(OC)c1OC	1	-4	0	2	-3	·
Nc1[nH]c(C(=O)c2ccccc2)c(-c2ccccn2)c1C(=O)c1c[nH]c2ccc(Br)cc12	-13	·	27*	·	·	2
CC(=O)Nc1ccc(-c2csc(NCc3ccccc3)n2)cc1	7	-1	-3	-6	10	·
Cc1oc2cc3oc(=O)c(CC(=O)NCCC(=O)O)c(C)c3cc2c1C	-2	·	-2	·	·	·

Bioassay records deposited in PubChem BioAssay by The Scripps Research Institute Molecular Screening Center.
